Source: paper PMC11582619 (Communications Biology, 2024)
Entries after “also recorded” stand apart in the source; their conditions may differ.

Columns and labels:
[1] = Plasma concentration of SSa, SSB1 and SGA after oral SSa; format: in vivo, mice; conditions: for course of plasma level after administration (in words): after oral SSa 50 mg/kg
Method in brief: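 Mice fasted 24 h, then given SSa 50 mg/kg by oral gavage. About 100 µL retro-orbital blood taken at 0, 0.5, 1, 2, 4, 6, 8, 10, 12 and 24 h; 9 mice per time point, three mice pooled per sample, n = 3. Plasma SSa, SSB1 and SGA measured by UHPLC-MS/MS against plasma-matrix calibration and QC standards. AUC by moment analysis with log-trapezoidal method.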

HepG2 cells [2] = test: Oil Red O staining of ethanol-induced lipid storage in HepG2 cells; format: cell-based, human; conditions: compound 7.5 μmol/L
HepG2 cells [3] = test: ROS levels by flow cytometry in ethanol-treated HepG2 cells; format: cell-based, human; conditions: ethanol + compound
[4] = test system: chronic-plus-binge ethanol-fed mice; test: Chronic-plus-binge ethanol-fed; format: in vivo, C57BL/6J mice
[5] = test system: SIRT1, SREBP-1C, PPAR-α and their target genes (liver mRNA); test: qRT-PCR of lipid metabolism genes and SIRT1 in liver of ALD mice; format: in vivo, C57BL/6J mice; conditions: ethanol-fed mice, oral SSa
Method in brief: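 NIAAA chronic-plus-binge model in C57BL/6J mice: 14-day 5% ethanol Lieber–DeCarli diet, oral SSa (5–15 mg/kg) daily for 7 days, ethanol binge on day 15, liver harvested 9 h later. Liver mRNA measured by SYBR Green qRT-PCR (25 nmol/L primers), β-actin reference, delta-delta Ct method. Protein by western blot: 20 µg per lane, 10% SDS-PAGE, ECL detection.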

SIRT1 [6] = test: Immunostaining targeting SIRT1 in mouse liver; format: in vivo, C57BL/6J mice; conditions: ethanol-fed mice, oral SSa
Method in brief: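 Male C57BL/6J mice (8 weeks) on the NIAAA chronic-plus-binge model: 5 days of Lieber–DeCarli control liquid diet, then 5% (v/v) ethanol liquid diet for 14 days. Oral SSa 5, 10 or 15 mg/kg once daily for 7 days. Day-15 oral ethanol binge; harvest under isoflurane 9 h later. Livers fixed in 4% paraformaldehyde, 5 µm sections, SIRT1 immunofluorescence imaged confocally; n = 3.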

[7] = test system: liver, kidney, spleen, lung and heart; test: Short-term toxicity of SSa, 14 days by gavage, HE staining of organs; format: in vivo; conditions: male C57BL/6J mice, SSa 15 mg/kg/daily
SIRT1 [8] = test: Hepatic SIRT1 protein over time after gavage with SSa solution; format: in vivo, mice; conditions: 0-12 h after gavage with SSa solution
[9] = biological target: T1, Recombinant human SIRT1 protein (Homo sapiens, UniProt Q96EB6); test: Microscale thermophoresis; format: binding; conditions: Kd between SIRT1 and compound (MST), recombinant human SIRT1, RED-NHS labelled
T1 sequence (Q96EB6 1-747): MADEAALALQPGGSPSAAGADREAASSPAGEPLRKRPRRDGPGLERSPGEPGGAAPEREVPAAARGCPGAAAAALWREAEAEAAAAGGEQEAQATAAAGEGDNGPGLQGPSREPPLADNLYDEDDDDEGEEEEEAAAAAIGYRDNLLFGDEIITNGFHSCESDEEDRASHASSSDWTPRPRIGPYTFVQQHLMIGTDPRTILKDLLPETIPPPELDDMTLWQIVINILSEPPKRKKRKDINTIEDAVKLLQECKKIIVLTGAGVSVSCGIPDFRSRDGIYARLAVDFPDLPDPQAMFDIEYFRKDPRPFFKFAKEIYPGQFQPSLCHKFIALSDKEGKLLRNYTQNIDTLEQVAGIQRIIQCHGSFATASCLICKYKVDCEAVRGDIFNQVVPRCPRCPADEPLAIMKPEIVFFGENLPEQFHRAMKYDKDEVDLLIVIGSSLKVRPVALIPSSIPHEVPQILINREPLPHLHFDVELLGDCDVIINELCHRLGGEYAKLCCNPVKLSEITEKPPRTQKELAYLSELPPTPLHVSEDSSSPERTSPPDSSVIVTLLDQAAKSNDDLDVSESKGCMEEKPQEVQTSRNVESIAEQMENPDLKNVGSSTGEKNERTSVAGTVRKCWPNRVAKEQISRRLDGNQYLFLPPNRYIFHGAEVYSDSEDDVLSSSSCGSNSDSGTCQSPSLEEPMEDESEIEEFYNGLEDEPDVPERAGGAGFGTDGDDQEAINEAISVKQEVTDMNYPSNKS
Method in brief: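 Recombinant human SIRT1 labelled with RED-NHS dye (30 min, room temperature, dark) and gel-filtered; pre-test checked labelling, adsorption and aggregation. Incubated 5 min at 24 °C before MST.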

[10] = test system: chronic-plus-binge ethanol-fed mice with hepatic SIRT1 knockdown; test: NIAAA model in mice with hepatic SIRT1 knockdown; format: in vivo, C57BL/6J mice
Method in brief: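 Hepatic SIRT1 knockdown in C57BL/6J mice by tail-vein AAV8-TBG-miR30 shRNA against mouse SIRT1, with ZsGreen tag (1 × 10^12 vg/mouse); AAV8-TBG-ZsGreen as control. Four weeks later: NIAAA chronic-plus-binge ethanol model with oral test compound once daily for 7 days. Knockdown checked by liver ZsGreen fluorescence and SIRT1 western blot. Body weight tracked, n = 6.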

[11] = test system: PGC-1α, PPAR-α, CPT-1α, ACC-1, SREBP-1C, FAS, SCD-1 (liver mRNA); format: in vivo, C57BL/6J mice; conditions: ethanol-fed mice, oral SSa
[12] = test system: SIRT1, PGC-1α, PPAR-α, Deptor, mTOR, p-mTOR (liver); test: Western blot of liver proteins, with or without hepatic SIRT1 knockdown; format: in vivo, C57BL/6J mice; conditions: ethanol-fed mice, oral SSa
[13] = cited from earlier work
[14] = mice, after intragastric SSa 50 mg/kg

With `C[C@H]1O[C@@H](O[C@H]2CC[C@@]3(C)[C@@H](CC[C@]4(C)[C@@H]3C=CC3=C5CC(C)(C)CC[C@]5(CO)[C@@H](O)C[C@]34C)[C@]2(C)CO)[C@H](O)[C@@H](O[C@@H]2O[C@H](CO)[C@@H](O)[C@H](O)[C@H]2O)[C@H]1O` [SSB1, Saikosaponin B1] the “maximal (peak) plasma concentration” value [1, 14] was 105.12 ng/mL, the “time of first detection in plasma” value [1, 14] was 0.5 h and the “time of peak plasma concentration” value [1, 14] was 1 h. The “course of plasma level after administration (in words)” value (from here on “course of plasma level”) ([1]; mice) was “undetectable after 6 h of administration; also recorded: quickly metabolized after administration”, the “ethanol-induced lipid droplet accumulation (Oil red O)” value (HepG2 cells [2]) was “had no significant effect” and the “ethanol-induced ROS production” value (HepG2 cells [3]) was “had no effect on ROS”.

With `C[C@H]1O[C@@H](O[C@H]2CC[C@@]3(C)[C@@H](CC[C@]4(C)[C@@H]3C=C[C@]35OC[C@@]6(CCC(C)(C)C[C@H]63)[C@@H](O)C[C@]54C)[C@]2(C)CO)[C@H](O)[C@@H](O[C@@H]2O[C@H](CO)[C@@H](O)[C@H](O)[C@H]2O)[C@H]1O` [SSa, Saikosaponin A] the “body weight and liver index” value ([4]; SSa 5, 10, 15 mg/kg oral) was “improved body weight and liver index in a dose-dependent manner”, the “NAD+/NADH ratio in liver homogenate” value ([4]; oral SSa) was “increased the NAD^+/NADH ratio” and the “TC and TG in liver homogenate” value ([4]; oral SSa) was “significantly reduced alcohol-induced TC and TG accumulation in the liver”. For the same compound, the “liver function and plasma TC, TG, γ-GT, De Ritis ratio” value ([4]; oral SSa) was “significantly ameliorated liver function and reduced the plasma TC, TG, γ-GT content and De Ritis ratio”, the “liver lipid deposition (Oil red O staining)” value ([4]; oral SSa) was “reduced alcohol-induced liver lipid deposition in a dose-dependent manner” and the “liver pathology (HE staining)” value ([4]; oral SSa) was “improves liver pathological injury”. The “liver mRNA of SREBP-1C and its target genes” value [5] was “decreased the elevation of SREBP-1C, ACC-1, FAS and SCD-1 induced by alcohol”, the “alcohol-induced decrease of SIRT1 expression in the liver” value ([5]; mRNA and protein (Fig. 2I, J)) was “can reverse this phenomenon” and the “SIRT1 entry into the nucleus (liver immunofluorescence)” value (SIRT1 [6]) was “promoted SIRT1 entry into the nucleus”. The “short-term toxicity: pathological changes of liver, kidney, spleen, lung and heart (HE)” value [7] was “no significant pathological changes”, the “maximal (peak) plasma concentration” value [1, 14] was 63.31 ng/mL and the “course of plasma level” value ([1]; mice) was “almost completely metabolized after 2 h of administration”. For the same compound, the “course of plasma level” value ([1]; mice, listed as SSA) was “quickly metabolized after administration”, the Tmax ([1]; mouse, plasma, po, 50 mg/kg) was 30 min and the “hepatic SIRT1 protein abundance over time” value (SIRT1 [8]) was “enhanced hepatic SIRT1 protein abundance at 4–12 h”. For the same compound, the “ethanol-induced lipid droplet accumulation (Oil red O)” value (HepG2 cells [2]) was “significantly reduced the lipid droplet accumulation induced by ethanol”, the “ethanol-induced ROS production” value (HepG2 cells [3]) was “significantly limited ethanol-induced ROS production” and the Kd [9] was about 25.2 µM. For the same compound, the “body weight with hepatic SIRT1 knockdown” value ([10]; SSa administration for 7 days) was “had no effect on body weight”, the “NAD+/NADH with hepatic SIRT1 deficiency” value ([10]; ethanol-fed mice, oral SSa) was “the increase of NAD^+/NADH induced by SSa was also inhibited” and the “hepatic pathology and lipid deposition with hepatic SIRT1 deficiency” value ([10]; ethanol-fed mice, oral SSa) was “prevents the SSa’s improvement in alcohol-induced hepatic pathology and lipid deposition”. The “liver function recovery with hepatic SIRT1 knockdown” value ([10]; ethanol-fed mice, oral SSa) was “mitigated SSa’s improvement in alcohol-induced liver function recovery”, the “liver PGC-1α, PPAR-α, CPT-1α mRNA with SIRT1 knockdown” value [11] was “inhibits the upregulation of PGC-1α, PPAR-α, CPT-1α induced by SSa” and the “liver mRNA of SREBP-1C, ACC1, FAS and SCD-1” value ([11]; reversed by SIRT1 knockdown) was “decreased the mRNA expression of SREBP-1C, ACC1, FAS and SCD-1”. The “liver PGC-1α, PPAR-α and Deptor protein with SIRT1 deficiency” value [12] was “decreases the expression of PGC-1α, PPAR-α and Deptor induced by SSa treatment”, the “intestinal absorption after oral administration” value [13] was “poor absorbance in the intestine when administered orally” and the “toxicity under intravenous injection” value [13] was “marked hemolysis under intravenous injection”.
